Bioassay records from PubChem.
CSN deneddyl inh = CSN deneddylation inhibition; Purified CSN, SCF-Nedd8-OG deneddylation, fluorescence polarization; Q92905; actives 0.38% (n = 360,000); inhibition, % at 12.5 µM;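 active means pattern-corrected inhibition above about 35%, with an unprinted fluorescence ratio check between 0.5 and 1.5, limit read from the data, passing the limit was not always enough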;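 further: 0% = enzyme with substrate and 100% = substrate without enzyme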
Target sequence (Q92905 whole entry, looked up, one chain of several): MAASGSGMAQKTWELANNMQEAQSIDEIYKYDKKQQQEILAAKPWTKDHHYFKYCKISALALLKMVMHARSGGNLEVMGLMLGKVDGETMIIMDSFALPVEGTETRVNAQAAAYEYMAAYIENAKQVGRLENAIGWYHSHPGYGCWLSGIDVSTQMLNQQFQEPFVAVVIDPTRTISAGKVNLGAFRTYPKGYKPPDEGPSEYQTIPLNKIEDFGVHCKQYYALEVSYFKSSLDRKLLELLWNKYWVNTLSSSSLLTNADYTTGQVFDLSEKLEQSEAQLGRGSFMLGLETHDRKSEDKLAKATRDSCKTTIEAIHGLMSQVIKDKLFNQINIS
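Test system: Human Csn5 produced in HEK293T cells | Compound: 12.5 µM single point | Times: 90 min, room temperature | Signal: Fluorescence polarization readout | Read-out basis: % inhibition of substrate cleavage by Csn5 | Controls: no-enzyme wells high, enzyme-with-substrate wells low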
IDE cell activ = boosts human insulin-degrading enzyme activity in HEK cells; P14735; FAbeta-B cleavage, fluorescence polarization; 0% vehicle, 100% cell-free pure enzyme wells; activation, % at 5.96 µM; actives 0.073% (n = 340,000); AID 493087;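 active means activation above the mean of all tested compounds plus 3 SD, set per screening campaign, cut at about 17% in these data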
Rpn11 inh = Rpn11 (human) deubiquitinase inhibition; inhibition, % at 20 µM; human 26S proteasome, Ub4-pepOG fluorescence polarization; 20S core pre-blocked with epoxomicin; AID 588493; O00487; actives 0.59% (n = 360,000);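 active means inhibition at 20 µM, scaled to each plate's controls, above about 33%, limit read from the data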
Target sequence (O00487 whole entry, looked up): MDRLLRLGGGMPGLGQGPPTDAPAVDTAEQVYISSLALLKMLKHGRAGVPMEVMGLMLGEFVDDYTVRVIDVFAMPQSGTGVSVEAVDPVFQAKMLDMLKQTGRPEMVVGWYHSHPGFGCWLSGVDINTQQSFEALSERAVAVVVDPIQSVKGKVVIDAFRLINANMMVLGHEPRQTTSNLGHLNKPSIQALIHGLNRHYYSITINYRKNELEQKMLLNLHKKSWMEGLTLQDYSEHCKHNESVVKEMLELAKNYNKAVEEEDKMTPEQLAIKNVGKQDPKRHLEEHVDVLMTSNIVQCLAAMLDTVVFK
TPT1 inhibitor = inhibitors of Candida albicans tRNA 2'-phosphotransferase TPT1; recombinant caTPT1, FP RNA substrate dephosphorylation; inhibition, % at 5 µM; actives 0.81% (n = 300,000);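 active means inhibition above the mean of all tested compounds plus 3 SD, set per screening campaign, cut at about 24% in these data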;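 further: plate controls were DMSO alone for no effect and ferristatin control at 100 nM for full effect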
HNF4A DNA FP = change in binding of human HNF4 alpha to DNA | actives 0.3% (n = 360,000) | HNF4a-FITC DNA binding, fluorescence polarization, 1 h | P41235 | activity change, % at 10 µM; in the data active means activity change above about 30%, passing the limit was not always enough
IDE inh = inhibits human insulin-degrading enzyme in HEK cells. FAbetaB cleavage, fluorescence polarization. P14735. actives 0.41% (n = 320,000). inhibition, % at 5.59 µM. AID 434962;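 active means percent inhibition above the average of all tested compounds plus 3 SD, set per screening campaign, cut at about 16% in these data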;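 further: IDE supplied by intact live HEK cells; FP after avidin binding of uncleaved biotin substrate so inhibition keeps polarization high; 0% = DMSO wells and 100% = 60 µM reference IDE inhibitor Ii1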
Starred values were filed as active, the others as inactive; . = no result shown; ! = repeats disagree. Rows were chosen to be rich in hits. Some 1.7% of all compounds tested hit in one or more screens of this group.

SMILES | CSN deneddyl inh | IDE cell activ | Rpn11 inh | TPT1 inhibitor | HNF4A DNA FP | IDE inh
O=C(NC1c2ccccc2Oc2ccccc21)c1ccc([N+](=O)[O-])cc1 | -4 | 5 | 4 | . | -2 | .
CC(C)(C)C(c1nc2ccccc2[nH]1)n1c(-c2cc(Cl)cc(Cl)c2)nc2ccccc21 (stereo not given) | 5 | . | . | . | 12 | .
Cc1nn(-c2ccccc2)c(Cl)c1/C=N/Nc1nc2ccccc2[nH]1 | 4 | 6 | -2 | 1 | 68* | -2
Cc1c(C)c2c(OCC(=O)Nc3cccnc3)cc3c(c2oc1=O)CCC(C)(C)O3 | 11 | 2 | 11 | -1 | 55* | 7
CCOC(=O)c1ccc(NC(=O)Nc2ccc3c4c(cccc24)C(=O)N3CC)cc1 | 25 | -5 | . | 5 | 68* | 2
O=C(O)CN1C(=O)C=CC1=O | 3 | . | 3 | . | -5 | .
Cc1cc2c(cc1C)NC(=O)C(C)CN2 (stereo not given) | 2 | . | 3 | . | 3 | .
Cc1c2c(cc3c1[nH]c1ccccc13)C=NCC2 | 65* | -3 | . | . | 64* | .
Cc1ccc(CN2C(=O)CSCC2(C)C(=O)NCc2ccccc2)cc1 (stereo not given) | -5 | . | . | . | 5 | .
Cc1ccc(-n2nc(-c3ccco3)cc2C(=O)O)cc1 | 38* | -3 | 25 | 2 | -45 | -3
Cc1cccc(NC(=O)CNC(=O)[C@H]2O[C@@H](n3ccc(N)nc3=O)[C@H](O)[C@@H]2O)c1C | 1 | . | -3 | . | 1 | .
O=S(=O)(NCc1nnnn1-c1ccc(F)cc1)c1ccc(F)cc1 | 0 | . | -2 | . | 0 | .
O=C1NC[C@H](CC2CCCCC2)N(CCc2cc(C(F)(F)F)cc(C(F)(F)F)c2)C1=O | 48* | . | . | . | -2 | .
CC[C@H](C)/C=C/C1=CC2=C(Cl)C(=O)[C@@]3(C)OC(=O)C(C(=O)[C@H](C)[C@@H](C)O)=C3C2=CO1 | 49* | -2 | -8 | 1 | 1 | 0
CCN(c1ccccc1)S(=O)(=O)c1ccc(C(=O)N2CCN(c3ccccc3F)CC2)cc1 | 0 | . | 3 | . | -4 | .
COc1ncnc2c1sc1nc(-c3ccccc3)c3c(c12)CCCC3 | -1 | 5 | 5 | -2 | -1 | -2
c1ccc(Oc2ccc(-n3cnnn3)cc2)cc1 | 1 | 6 | -9 | -2 | 57* | 0
CCc1ccc(N2CSC3=C(C#N)C(c4cccs4)CC(=O)N3C2)cc1 (stereo not given) | 36* | -11 | 9 | 2 | -13 | 0
O=C(Nc1cccc(-c2cc3ccccc3oc2=O)c1)c1ccc(Br)o1 | 1 | 2 | 4 | -5 | 1 | 5
CC1=C(C(=O)N2CCCCCC2)CC(CC(=O)NCCCN(C)C)C(=O)N1Cc1ccccc1 (stereo not given) | 1 | . | -2 | . | -2 | .
O=Cc1ccc(-c2ccccc2C(=O)O)o1 | -6 | 1 | -10 | -4 | -4 | 4
CCCCN(CCCC)c1nc2ccccc2nc1C(C#N)C(=O)NCCCOC (stereo not given) | 99* | -1 | . | 8 | -1 | 4
NC(=Nc1ccccc1)N(c1ccccc1)c1ccccc1 | 2 | 5 | 0 | . | 0 | .
Cc1cc2cc(C(c3nnnn3C(C)(C)C)N(Cc3ccco3)CC3CCCO3)c(=O)[nH]c2cc1C (stereo not given) | 7 | 3 | 17 | 2 | 43* | 4
CCn1c(CNC(=O)COc2ccc(C(C)C)cc2)nnc1SCC(=O)NC1CCCCC1C (stereo not given) | 70* | -9 | -2 | -3 | 3 | 9
SMILES | CSN deneddyl inh | IDE cell activ | Rpn11 inh | TPT1 inhibitor | HNF4A DNA FP | IDE inh
O=C(O)C1=CC(=C(c2ccc(O)c(C(=O)O)c2)c2ccc(O)c(C(=O)O)c2)C=CC1=O | . | . | . | 101* | . | -2
CC1(C(=O)NS(=O)(=O)c2cccc(OC(F)F)c2)CCN1C(=O)CC(c1ccccc1)c1ccccc1 (stereo not given) | -2 | . | 2 | . | 1 | .
CCOc1ccc(-c2nn(-c3ccccc3)cc2/C=C2\SC(N)=NC2=O)cc1C | -3 | 9 | 36 | -1 | 57* | 3
CCOc1ccc(N=Nc2ccc(O)c3ncccc23)cc1 | -1 | 3 | 23 | . | 3 | .
CN1CCC(N2CCN(C3CN(Cc4ccc(F)cc4)S(=O)(=O)C3)CC2)CC1 (stereo not given) | -4 | . | 13 | . | -5 | .
CCNC(=O)C1(C)CCN(Cc2cccc(C(F)(F)F)c2)C1 (stereo not given) | 3 | . | 0 | . | -3 | .
C[C@H]1CN([C@@H](C)CO)S(=O)(=O)c2ccc(Br)cc2O[C@H]1CN(C)C(=O)c1cccnc1 | 5 | . | -3 | . | 2 | .
COc1ccc(/C=C/C(=O)Nc2cc(C(F)(F)F)ccc2Cl)cc1OC | 3 | -9 | -4 | -2 | -3 | 9
CCOC(=O)C1=CCC(c2ccccc2)N(S(=O)(=O)c2ccccc2C)C1 (stereo not given) | 92* | . | 6 | . | 4 | .
Fc1ccc(-[n+]2nc(Nc3ccccc3)sc2-c2c3ccccc3cc3ccccc23)cc1 | -2 | 3 | 5 | -4 | 0 | 7
O=C(Nc1ccc(-c2ccc3nncn3n2)cc1)c1ccc(Br)o1 | 64* | 8 | 14 | 4 | -6 | 4
Cc1cc(-c2ccc(Br)s2)nc(-n2cccc2)n1 | 6 | -10 | 32 | . | 50* | .
CN(CC(=O)Nc1ccc(F)cc1)C(=O)c1cc(-c2ccco2)nc2ccccc12 | 53* | -5 | 8 | 2 | -19 | 6
O=C(O)c1cc(-c2ccc(/C=c3\sc4nc5ccc(Br)cc5n4c3=O)o2)ccc1Cl | . | . | . | 71* | . | 1
CCCN1C(=O)/C(=C/c2c(NCCCOCC)nc3c(C)cccn3c2=O)SC1=S | 38* | 2 | 78* | . | 50* | .
O=C(/C=C/[C@H]1O[C@@H](n2cnc3c(NC(=O)c4ccccc4)ncnc32)[C@H](O)[C@@H]1O)NCc1ccc2c(c1)OCO2 | 6 | . | -1 | . | 2 | .
Cc1ccc2nc(Nc3nc(-c4ccccc4)cc(=O)[nH]3)nc(C)c2c1 | 12 | 6 | 6 | -1 | 2 | 6
NS(=O)(=O)c1cccc(NC(=O)COC(=O)c2ccc(S(=O)(=O)N3CCOCC3)cc2)c1 | -5 | -3 | 5 | . | 2 | .
C=CC[n+]1c(/C=C2\C=Cc3cc(C)ccc3N2CC)ccc2ccccc21 | 18 | 0 | 17 | 6 | 38* | 6
O=C(NCc1ccc(OC(F)(F)F)cc1)c1cccc2c1C(=O)c1ccc(N3CCCC3)cc1S2(=O)=O | 85* | -1 | . | . | 99 | 9
Cc1ccc(S(=O)(=O)N2CCN(C(=O)C(O)c3ccccc3)CC2)cc1 (stereo not given) | -7 | . | . | . | 0 | .
